# Key:
# Type in all cases: functional
# A498 [1] = assay: Growth inhibition of human A498 cells assessed as cell growth at 10 '-7 M after 48 hrs by sulforhodamine B assay; details: A498, 48 h, read-out: Activity
# Method in brief: (§1)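 Percent growth at each of the five concentrations of the 48 h continuous-exposure NCI SRB screen. Drug stocks were in DMSO at 400× the top final concentration and diluted in medium with gentamicin. Growth was calculated as [(Ti-Tz)/(C-Tz)]×100 when Ti ≥ Tz, or [(Ti-Tz)/Tz]×100 when Ti < Tz. Tz plates were fixed at drug addition; untreated wells served as control. Absorbance was read at 515 nm.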
# OVCAR-3 = assay: Growth inhibition of human OVCAR3 cells assessed as cell growth at 10 '-7 M after 48 hrs by sulforhodamine B assay; details: OVCAR-3, 48 h, read-out: Activity
# OVCAR-8 = assay: Growth inhibition of human OVCAR8 cells assessed as cell growth at 10 '-8 M after 48 hrs by sulforhodamine B assay; details: OVCAR-8, 48 h, read-out: Activity
# NCI-H322M = assay: Growth inhibition of human NCI-H322M cells assessed as growth inhibition at 10 uM after 48 hrs by sulforhodamine B assay; details: read-out: GI
# SR = assay: Growth inhibition of human SR cells assessed as cell growth at 10 '-7 M after 48 hrs by sulforhodamine B assay; details: read-out: Activity
# SNB-75 [2] = assay: Growth inhibition of human SNB75 cells assessed as cell growth at 10 '-7 M after 48 hrs by sulforhodamine B assay; details: SNB-75, 48 h, read-out: Activity
# SF-268 = assay: Growth inhibition of human SF268 cells assessed as cell growth at 10 '-7 M after 48 hrs by sulforhodamine B assay; details: SF-268, 48 h, read-out: Activity
# HOP-62 [3] = assay: Growth inhibition of human HOP62 cells assessed as cell growth at 10 '-4 M after 48 hrs by sulforhodamine B assay; details: HOP-62, 48 h, read-out: Activity
# HT-29 = assay: Growth inhibition of human HT-29 cells assessed as cell growth at 10 '-4 M after 48 hrs by sulforhodamine B assay; details: HT-29, 48 h, read-out: Activity
# LOX IMVI = assay: Growth inhibition of human LOXIMVI cells after 48 hrs by sulforhodamine B assay
# Method in brief: (§2)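 NCI 60-cell-line five-dose screen. Cells were plated at 5,000–40,000/well by doubling time and grown 24 h at 37 °C, 5% CO2. Time-zero plates were TCA-fixed. Drug from DMSO stock was tested at 0.01, 0.1, 1, 10 and 100 µM final for 48 h continuous exposure. Read-out was SRB at 515 nm. GI50 is the concentration giving 50% reduction in net protein increase versus untreated control.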
# SW-620 [4] = assay: Growth inhibition of human SW620 cells assessed as cell growth at 10 '-4 M after 48 hrs by sulforhodamine B assay; details: SW-620, 48 h, read-out: Activity
# [5] = Growth inhibition of human HCC2998 cells after 48 hrs by sulforhodamine B assay; details: HCC 2998, 48 h; method in brief: as §2
# SK-OV-3 [6] = assay: Growth inhibition of human SKOV3 cells assessed as growth inhibition at 10 uM after 48 hrs by sulforhodamine B assay; details: SK-OV-3, 48 h, read-out: GI
# 786-0 = assay: Growth inhibition of human 786-0 cells assessed as cell growth at 10 '-4 M after 48 hrs by sulforhodamine B assay; details: 786-0, 48 h, read-out: Activity; method in brief: as §1
# SNB-75 [7] = assay: Growth inhibition of human SNB75 cells assessed as growth inhibition at 10 uM after 48 hrs by sulforhodamine B assay; details: SNB-75, 48 h, read-out: GI
# U-251 = assay: Growth inhibition of human U251 cells assessed as cell growth at 10 '-4 M after 48 hrs by sulforhodamine B assay; details: U-251, 48 h, read-out: Activity
# BT-549 = assay: Growth inhibition of human BT549 cells assessed as growth inhibition at 10 uM after 48 hrs by sulforhodamine B assay; details: BT-549, 48 h, read-out: GI
# Method in brief: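 Percent growth inhibition from the single 10^-5 M NCI-60 screen, reported as 100 minus growth percent. Growth percent was measured after 48 h drug exposure at 37 °C, 5% CO2, using TCA fixation, SRB staining and absorbance at 515 nm, against untreated controls and time-zero plates.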
# RXF 393 = assay: Growth inhibition of human RXF393 cells assessed as growth inhibition at 10 uM after 48 hrs by sulforhodamine B assay; details: RXF 393, 48 h, read-out: GI
# UACC-62 = assay: Growth inhibition of human UACC62 cells assessed as cell growth at 10 '-7 M after 48 hrs by sulforhodamine B assay; details: UACC-62, 48 h, read-out: Activity
# SW-620 [8] = assay: Growth inhibition of human SW620 cells assessed as cell growth at 10 '-8 M after 48 hrs by sulforhodamine B assay; details: SW-620, 48 h, read-out: Activity
# M14 = assay: Growth inhibition of human M14 cells assessed as cell growth at 10 '-7 M after 48 hrs by sulforhodamine B assay; details: M14, 48 h, read-out: Activity
# ACHN = assay: Growth inhibition of human ACHN cells assessed as cell growth at 10 '-8 M after 48 hrs by sulforhodamine B assay; details: read-out: Activity; method in brief: as §1
# DU-145 = assay: Growth inhibition of human DU145 cells after 48 hrs by sulforhodamine B assay; details: DU-145, 48 h; method in brief: as §2
# A498 [9] = assay: Growth inhibition of human A498 cells assessed as cell growth at 10 '-5 M after 48 hrs by sulforhodamine B assay; details: A498, 48 h, read-out: Activity; method in brief: as §1
# T47D = assay: Growth inhibition of human T47D cells after 48 hrs by sulforhodamine B assay
# HOP-62 [10] = assay: Growth inhibition of human HOP62 cells assessed as growth inhibition at 10 uM after 48 hrs by sulforhodamine B assay; details: HOP-62, 48 h, read-out: GI
# SK-OV-3 [11] = assay: Growth inhibition of human SKOV3 cells assessed as cell growth at 10 '-7 M after 48 hrs by sulforhodamine B assay; details: SK-OV-3, 48 h, read-out: Activity
# NCI-H522 = assay: Growth inhibition of human NCI-H522 cells assessed as cell growth at 10 '-6 M after 48 hrs by sulforhodamine B assay; details: NCI-H522, 48 h, read-out: Activity
# A498 [12] = assay: Growth inhibition of human A498 cells assessed as cell growth at 10 '-8 M after 48 hrs by sulforhodamine B assay; details: A498, 48 h, read-out: Activity; method in brief: as §1
# PC-3 = assay: Growth inhibition of human PC3 cells assessed as cell growth at 10 '-7 M after 48 hrs by sulforhodamine B assay; details: PC-3, 48 h, read-out: Activity
# UO-31 = assay: Growth inhibition of human UO31 cells assessed as cell growth at 10 '-4 M after 48 hrs by sulforhodamine B assay; details: UO-31, 48 h, read-out: Activity
# [13] = read-out: LD50 (the source's name)
structure (smiles),measurement,setting,value
Cc1cc(=O)oc2cc(OCCn3c(C)nn(-c4ccc(Cl)cc4)c3=O)ccc12,growth at 0.1 µM,A498 [1],76%
same,growth at 0.1 µM,OVCAR-3,110%
same,growth at 0.01 µM,OVCAR-8,95%
same,inhibition of growth at 10 µM,NCI-H322M,41.3%
same,growth at 0.1 µM,SR,99%
same,growth at 0.1 µM,SNB-75 [2],79%
same,growth at 0.1 µM,SF-268,99%
same,growth at 100 µM,HOP-62 [3],-8%
same,growth at 100 µM,HT-29,9%
same,GI50,LOX IMVI,4.83 µM
same,TGI,LOX IMVI,> 1 µM
same,CC50,LOX IMVI; [13],> 1 µM
same,growth at 100 µM,SW-620 [4],25%
same,GI50,[5],3.59 µM
same,TGI,[5],> 1 µM
same,CC50,[5]; [13],> 1 µM
same,inhibition of growth at 10 µM,SK-OV-3 [6],58.9%
same,growth at 100 µM,786-0,15%
same,inhibition of growth at 10 µM,SNB-75 [7],79.6%
same,growth at 100 µM,U-251,-4%
same,inhibition of growth at 10 µM,BT-549,43.3%
same,inhibition of growth at 10 µM,RXF 393,62.6%
same,growth at 0.1 µM,UACC-62,90%
same,growth at 0.01 µM,SW-620 [8],99%
same,growth at 0.1 µM,M14,101%
same,growth at 0.01 µM,ACHN,111%
same,GI50,DU-145,3.9 µM
same,TGI,DU-145,> 1 µM
same,CC50,DU-145; [13],> 1 µM
same,growth at 10 µM,A498 [9],8%
same,GI50,T47D,7.55 µM
same,TGI,T47D,> 1 µM
same,CC50,T47D; [13],> 1 µM
same,inhibition of growth at 10 µM,HOP-62 [10],72.7%
same,growth at 0.1 µM,SK-OV-3 [11],103%
same,growth at 1 µM,NCI-H522,87%
same,growth at 0.01 µM,A498 [12],81%
same,growth at 0.1 µM,PC-3,90%
same,growth at 100 µM,UO-31,39%

# — ChEMBL document CHEMBL2346664, “Synthesis, characterization and in vitro anticancer evaluation of novel 1,2,4-triazolin-3-one derivatives” (2013)
